Experimental data: ChEMBL document CHEMBL1157620, “1-(Aryl)-6-[alkoxyalkyl]-3-azabicyclo[3.1.0]hexanes and 6-(aryl)-6-[alkoxyalkyl]-3-azabicyclo[3.1.0]hexanes: a new series of potent and selective triple reuptake inhibitors” (J Med Chem, 2010)

Legend:
[1] = target: Sodium-dependent noradrenaline transporter (Homo sapiens, UniProt P23975); assay: Displacement of [3H]nisoxetine from human recombinant NET expressed in BacMam virus-transduced cells by scintillation proximity assay; assay type: cell-based
Chain of Sodium-dependent noradrenaline transporter (P23975 whole entry): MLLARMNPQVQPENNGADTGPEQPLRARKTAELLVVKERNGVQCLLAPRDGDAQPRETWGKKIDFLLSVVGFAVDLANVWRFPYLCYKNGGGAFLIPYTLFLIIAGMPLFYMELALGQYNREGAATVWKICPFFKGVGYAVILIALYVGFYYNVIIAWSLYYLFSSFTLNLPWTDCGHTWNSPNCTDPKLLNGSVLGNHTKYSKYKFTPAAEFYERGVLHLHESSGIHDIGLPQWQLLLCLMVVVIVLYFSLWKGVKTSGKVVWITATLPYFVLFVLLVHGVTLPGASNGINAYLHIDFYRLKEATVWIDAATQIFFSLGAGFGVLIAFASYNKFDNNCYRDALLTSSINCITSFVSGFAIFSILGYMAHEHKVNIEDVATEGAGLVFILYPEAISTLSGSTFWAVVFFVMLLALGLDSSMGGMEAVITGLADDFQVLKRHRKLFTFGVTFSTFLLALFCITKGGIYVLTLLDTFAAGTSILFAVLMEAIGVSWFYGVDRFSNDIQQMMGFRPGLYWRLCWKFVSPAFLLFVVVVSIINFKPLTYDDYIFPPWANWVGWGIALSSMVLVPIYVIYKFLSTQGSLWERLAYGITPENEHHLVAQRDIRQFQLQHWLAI
Method in brief: (§1)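 BacMam-transduced membranes in SPA format. SERT: 1 mg/mL beads, 6 μg/mL membranes, 3 nM [3H]citalopram. NET: 2 mg/mL beads, 40 μg/mL membranes, 10 nM [3H]nisoxetine. Incubated overnight at room temperature; pKi from pIC50 by Cheng-Prusoff.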

[2] = target: Sodium-dependent dopamine transporter (Homo sapiens, UniProt Q01959); assay: Displacement of [3H]WIN-35428 from human recombinant DAT expressed in BacMam virus-transduced cells by scintillation proximity assay; assay type: cell-based
Chain of Sodium-dependent dopamine transporter (Q01959 whole entry): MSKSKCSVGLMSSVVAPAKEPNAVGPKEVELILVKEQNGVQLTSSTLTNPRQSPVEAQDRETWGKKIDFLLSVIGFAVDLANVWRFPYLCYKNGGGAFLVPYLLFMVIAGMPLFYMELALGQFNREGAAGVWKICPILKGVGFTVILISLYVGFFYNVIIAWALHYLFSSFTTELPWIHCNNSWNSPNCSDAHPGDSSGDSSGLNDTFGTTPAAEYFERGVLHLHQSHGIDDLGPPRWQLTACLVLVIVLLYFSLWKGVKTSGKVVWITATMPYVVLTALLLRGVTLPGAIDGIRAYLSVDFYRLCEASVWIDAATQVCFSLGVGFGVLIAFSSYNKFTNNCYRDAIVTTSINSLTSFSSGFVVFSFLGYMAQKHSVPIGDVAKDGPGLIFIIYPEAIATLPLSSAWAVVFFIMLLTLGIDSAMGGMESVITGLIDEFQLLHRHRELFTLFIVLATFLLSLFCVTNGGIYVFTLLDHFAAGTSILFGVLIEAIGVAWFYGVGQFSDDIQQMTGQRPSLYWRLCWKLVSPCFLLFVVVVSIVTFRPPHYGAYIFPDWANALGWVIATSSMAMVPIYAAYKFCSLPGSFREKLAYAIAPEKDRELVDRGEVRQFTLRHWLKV

Cytochrome P450 2C9 = Cytochrome P450 2C9 (Homo sapiens, UniProt P11712); assay: Inhibition of human CYP2C9 by fluorescence assay; assay type: ADME
Chain of Cytochrome P450 2C9 (P11712 whole entry): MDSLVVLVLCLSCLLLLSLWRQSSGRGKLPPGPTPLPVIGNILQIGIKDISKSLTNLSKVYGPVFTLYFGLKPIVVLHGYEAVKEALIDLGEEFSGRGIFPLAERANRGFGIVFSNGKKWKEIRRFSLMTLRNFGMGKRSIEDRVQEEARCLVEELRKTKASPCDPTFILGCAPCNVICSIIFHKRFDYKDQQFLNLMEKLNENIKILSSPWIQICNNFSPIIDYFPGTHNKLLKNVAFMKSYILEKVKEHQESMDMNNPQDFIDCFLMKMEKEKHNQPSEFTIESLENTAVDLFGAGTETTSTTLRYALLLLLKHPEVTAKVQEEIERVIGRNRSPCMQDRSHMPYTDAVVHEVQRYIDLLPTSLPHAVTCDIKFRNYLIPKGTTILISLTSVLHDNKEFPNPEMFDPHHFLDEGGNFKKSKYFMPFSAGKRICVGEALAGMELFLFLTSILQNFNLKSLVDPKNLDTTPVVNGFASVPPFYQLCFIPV
Method in brief: (§2)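 Recombinant human P450 bactosomes (0.1 mg/mL) in 50 mM phosphate, pH 7.4. Test compound at 0.1-10 μM, preincubated 10 min at 37 °C with fluorogenic substrate: ethoxyresorufin 0.5 μM (1A2), FCA 50 μM (2C9), BMC 10 μM (2C19), MMC 10 μM (2D6).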

[3] = (§3) Intrinsic clearance in human liver microsomes assessed per gram of protein at 0.5 uM after 30 mins by HPLC-MS/MS analysis; assay type: ADME, Microsome; settings: liver microsomes
Method in brief: (§4)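 Compound at 0.5 μM with rat or human liver microsomes (0.5 mg protein/mL), 50 mM phosphate, pH 7.4, 37 °C, started with NADPH. Sampled at 0-30 min, acetonitrile quench, HPLC-MS/MS. CLi from first-order elimination constant, scaled assuming 52.5 mg microsomal protein/g.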

Cytochrome P450 2D6 = Cytochrome P450 2D6 (Homo sapiens, UniProt P10635); assay: Inhibition of human […] by fluorescence assay; assay type: ADME; method in brief: as §2
Chain of Cytochrome P450 2D6 (P10635 whole entry): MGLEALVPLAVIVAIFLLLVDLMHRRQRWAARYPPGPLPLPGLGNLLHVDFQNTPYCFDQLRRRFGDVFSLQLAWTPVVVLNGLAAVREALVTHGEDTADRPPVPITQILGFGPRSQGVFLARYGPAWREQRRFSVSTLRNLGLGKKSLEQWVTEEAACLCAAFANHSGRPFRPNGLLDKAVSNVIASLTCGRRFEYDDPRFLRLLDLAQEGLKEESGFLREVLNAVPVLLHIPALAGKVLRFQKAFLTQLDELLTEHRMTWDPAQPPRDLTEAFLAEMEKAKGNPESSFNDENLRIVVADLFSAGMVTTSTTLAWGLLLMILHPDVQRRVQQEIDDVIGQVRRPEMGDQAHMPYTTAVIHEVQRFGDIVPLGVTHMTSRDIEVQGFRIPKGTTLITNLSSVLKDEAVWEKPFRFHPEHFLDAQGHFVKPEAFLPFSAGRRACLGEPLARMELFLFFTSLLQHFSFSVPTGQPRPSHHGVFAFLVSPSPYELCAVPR

Cytochrome P450 1A2 = target: T1, Cytochrome P450 1A2 (Homo sapiens, UniProt P05177); assay: Inhibition of human CYP1A2 by fluorescence assay; assay type: ADME; method in brief: as §2
T1 sequence (P05177 whole entry): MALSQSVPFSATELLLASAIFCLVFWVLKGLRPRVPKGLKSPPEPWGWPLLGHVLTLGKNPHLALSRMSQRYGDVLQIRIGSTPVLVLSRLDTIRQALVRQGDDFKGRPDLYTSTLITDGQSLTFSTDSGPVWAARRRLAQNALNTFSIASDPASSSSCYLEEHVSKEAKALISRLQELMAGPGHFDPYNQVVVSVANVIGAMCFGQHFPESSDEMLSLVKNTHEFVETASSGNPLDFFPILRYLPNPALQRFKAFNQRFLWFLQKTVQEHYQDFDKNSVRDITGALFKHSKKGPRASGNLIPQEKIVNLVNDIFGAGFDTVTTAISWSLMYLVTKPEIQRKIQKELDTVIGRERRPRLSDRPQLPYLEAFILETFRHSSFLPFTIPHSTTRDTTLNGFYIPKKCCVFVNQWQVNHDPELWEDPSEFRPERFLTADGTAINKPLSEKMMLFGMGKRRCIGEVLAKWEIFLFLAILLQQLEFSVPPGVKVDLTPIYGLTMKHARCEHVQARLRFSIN

[4] = target: Sodium-dependent serotonin transporter (Homo sapiens, UniProt P31645); assay: Displacement of [3H]citalopram from human recombinant SERT expressed in BacMam virus-transduced cells by scintillation proximity assay; assay type: cell-based; method in brief: as §1
Chain of Sodium-dependent serotonin transporter (P31645 whole entry): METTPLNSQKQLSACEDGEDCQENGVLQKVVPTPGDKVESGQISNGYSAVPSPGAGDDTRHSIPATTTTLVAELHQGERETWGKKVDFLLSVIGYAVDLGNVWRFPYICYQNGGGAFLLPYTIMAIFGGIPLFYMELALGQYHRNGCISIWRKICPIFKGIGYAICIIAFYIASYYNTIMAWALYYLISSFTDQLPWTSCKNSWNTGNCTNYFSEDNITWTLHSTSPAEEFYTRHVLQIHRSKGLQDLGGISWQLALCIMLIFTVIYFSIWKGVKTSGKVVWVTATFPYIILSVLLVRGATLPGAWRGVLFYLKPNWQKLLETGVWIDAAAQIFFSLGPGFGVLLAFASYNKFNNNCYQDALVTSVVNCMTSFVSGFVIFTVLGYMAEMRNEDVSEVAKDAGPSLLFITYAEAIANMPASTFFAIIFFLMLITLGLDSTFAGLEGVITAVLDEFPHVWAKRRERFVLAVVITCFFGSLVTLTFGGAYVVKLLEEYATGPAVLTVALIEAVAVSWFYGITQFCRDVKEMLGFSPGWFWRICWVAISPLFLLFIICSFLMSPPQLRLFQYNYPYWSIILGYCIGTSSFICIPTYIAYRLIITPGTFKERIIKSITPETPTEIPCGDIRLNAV

Cytochrome P450 2C19 = Cytochrome P450 2C19 (Homo sapiens, UniProt P33261); assay: Inhibition of human CYP2C19 by fluorescence assay; assay type: ADME; method in brief: as §2
Chain of Cytochrome P450 2C19 (P33261 whole entry): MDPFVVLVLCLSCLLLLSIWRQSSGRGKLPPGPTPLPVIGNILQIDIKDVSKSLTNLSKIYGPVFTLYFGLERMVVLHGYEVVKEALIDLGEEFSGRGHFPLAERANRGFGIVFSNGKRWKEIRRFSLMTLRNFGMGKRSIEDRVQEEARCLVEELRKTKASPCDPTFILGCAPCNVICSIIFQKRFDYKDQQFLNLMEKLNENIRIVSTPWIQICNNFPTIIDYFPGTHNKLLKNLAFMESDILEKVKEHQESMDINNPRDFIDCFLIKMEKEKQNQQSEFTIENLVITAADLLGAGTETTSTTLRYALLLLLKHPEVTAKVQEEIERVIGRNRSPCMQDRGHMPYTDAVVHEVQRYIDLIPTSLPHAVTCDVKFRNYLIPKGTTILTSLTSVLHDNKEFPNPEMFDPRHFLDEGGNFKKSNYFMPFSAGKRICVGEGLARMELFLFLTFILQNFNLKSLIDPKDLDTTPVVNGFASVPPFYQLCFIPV

Cytochrome P450 3A4 = Cytochrome P450 3A4 (Homo sapiens, UniProt P08684); assay: Inhibition of human CYP3A4 by fluorescence assay
Chain of Cytochrome P450 3A4 (P08684 whole entry): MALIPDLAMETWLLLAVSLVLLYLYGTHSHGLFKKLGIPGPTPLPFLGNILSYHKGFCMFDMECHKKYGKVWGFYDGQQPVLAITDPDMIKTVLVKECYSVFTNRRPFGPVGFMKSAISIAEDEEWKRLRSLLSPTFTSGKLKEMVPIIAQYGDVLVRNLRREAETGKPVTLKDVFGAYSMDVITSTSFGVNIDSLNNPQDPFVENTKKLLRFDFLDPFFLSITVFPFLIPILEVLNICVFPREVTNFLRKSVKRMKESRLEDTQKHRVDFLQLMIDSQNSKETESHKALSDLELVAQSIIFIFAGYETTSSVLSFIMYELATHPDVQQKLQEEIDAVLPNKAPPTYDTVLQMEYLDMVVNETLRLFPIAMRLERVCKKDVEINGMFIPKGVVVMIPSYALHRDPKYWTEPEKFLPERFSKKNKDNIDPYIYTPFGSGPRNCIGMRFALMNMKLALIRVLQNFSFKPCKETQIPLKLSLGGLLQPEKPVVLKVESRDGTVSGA

[5] = (§5) Intrinsic clearance in rat liver microsomes assessed per gram of protein at 0.5 uM after 30 mins by HPLC-MS/MS analysis; assay type: ADME, Microsome; settings: liver microsomes; method in brief: as §4
[6] = Blood clearance in rat; assay type: ADME, organism-based
[7] = Ratio of drug level in brain to blood in rat; assay type: ADME, tissue-based; settings: read-out: BBR
[8] = Bioavailability in rat; assay type: ADME, organism-based; settings: in vivo
[9] = (§6) Half life in rat; assay type: ADME, organism-based; settings: in vivo
[10] = Fraction unbound in rat brain; assay type: ADME, tissue-based; settings: brain
[11] = Volume of distribution in rat; assay type: ADME, organism-based; settings: in vivo
Homo sapiens [12] = organism: Homo sapiens; assay: Selectivity for human recombinant SERT over human recombinant DAT
Homo sapiens [13] = organism: Homo sapiens; assay: Selectivity for human recombinant NET over human recombinant DAT
Liver microsomes [14] = assay: as §3; assay type: ADME, Microsome; settings: microsomes, 0.5 h, 0.5 µM; method in brief: as §4
Liver microsomes [15] = assay: as §5; assay type: ADME, Microsome; settings: microsomes, 0.5 h, 0.5 µM; method in brief: as §4
Rattus norvegicus = organism: Rattus norvegicus; assay: as §6; assay type: ADME, organism-based; settings: in vivo

Row | SMILES | Ki [1] [nM] | Ki [2] [nM] | IC50 (Cytochrome P450 2C9) [nM] | CLint scaled at 0.5 µM [3] [mL/min/kg] | IC50 (Cytochrome P450 2D6) [nM] | IC50 (Cytochrome P450 1A2) [nM] | Ki [4] [nM] | IC50 (Cytochrome P450 2C19) [nM] | IC50 (Cytochrome P450 3A4) [nM] | CLint scaled at 0.5 µM [5] [mL/min/kg] | clearance [6] [mL/min/kg] | Kp [7] | bioavailability [8] [%] | half-life [9] [h] | fraction unbound [10] | Vd [11] [L/kg] | further results
1 | CC(C)OC[C@@H]1[C@H]2CNC[C@]21c1ccc(Cl)c(Cl)c1 (stereo in doubt) | 0.251 | 5.01 | > 8000 | 1.4 | > 8000 | > 8000 | 0.126 | > 8000 | > 8000 | < 0.5 |  |  |  |  |  |  | 
2 | FC(F)(F)COC[C@@H]1[C@H]2CNC[C@]21c1ccc(Cl)c(Cl)c1 (stereo in doubt) | 1.58 | 25.1 |  |  |  |  | 0.631 |  |  |  | 42 | 18 | 41 | 1.4 | 0.006 | 3.2 | 
3 | COC[C@H]1[C@@H]2CNC[C@@]21c1ccc(Cl)c(Cl)c1 (relative stereo) |  |  |  |  |  |  |  |  |  |  |  |  |  |  |  |  | Selectivity ratio (Homo sapiens [12]): 70; Selectivity ratio (Homo sapiens [13]): 70
4 | Clc1ccc([C@@]23CNC[C@@H]2[C@H]3COCC2CC2)cc1Cl (stereo in doubt) | 0.631 | 12.6 | > 10000 |  | 1000 | > 10000 | 0.316 | 3000 | > 10000 |  | 72 | 10 | 32 | 1 | 0.001 | 5.2 | CL (Liver microsomes [14]): < 0.5 mL/min/g; CL (Liver microsomes [15]): 2.6 mL/min/g
5 | FC(F)(F)COC[C@H]1[C@@H]2CNC[C@@]21c1ccc(Cl)c(Cl)c1 (stereo in doubt) | 3.98 | 50.1 |  |  |  |  | 1.26 |  |  |  |  | 18 |  |  | 0.006 |  | t1/2 (Rattus norvegicus): 1.4 h
6 | COC[C@@H]1[C@H]2CNC[C@]21c1ccc2ccccc2c1 (stereo in doubt) | 0.631 | 25.1 | > 4000 | 2.2 | > 4000 | 900 | 0.0794 | > 4000 | > 4000 | 3.9 |  |  |  |  |  |  | 
